The source made the active and inactive calls.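 The calls were made as follows, unless noted: active = visually confirmed hit in the image check and inhibition above 20%; inconclusive = visually confirmed hit but inhibition not above 20%; inactive = no visual hit in the image check.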

The nature of assay [1]: inhibitors of TNFa-induced NFkB p65 translocation, primary screen, imaging, HUVEC, MLSMR starter and 10KST1 sets (AID 438;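 active = inhibition above 20% together with a positive visual image hit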;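 also: compound added about 3h40 before a 20 min TNFalpha stimulation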;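 as to inhibition: signal is the nuclear over cytoplasmic p65 intensity ratio per well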). The settings on record: HUVEC TNFa-induced p65 nuclear translocation; cell count: measured here: nuclei count (cytotoxicity indicator), at 2.08 µM; inhibition: at 2 µM, stronger effect = higher value, 0% TNFa-plus-vehicle, 100% no-TNFa wells.
Assay [2] is described as follows: endothelial E-selectin expression blockers – imaging, HUVEC, immunofluorescence, MLSMR starter and 10KST1 sets, primary screen (AID 487).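 As to inhibition: signal is fraction of cell area covered by stained E-selectin grains.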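 As to nuclei count: 100% = median nuclei count of all wells on the same plate.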 The following applies: HUVEC TNFalpha-induced E-selectin immunofluorescence imaging, at 2 µM; inhibition: stronger effect = higher value; nuclei count: measured here: cell number, toxicity.
Assay [3] is described as follows: Primary imaging screen for DUSP6 inhibitors that restore phospho-Erk in transfected HeLa cells, chemical complementation (AID 609;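 active = compounds giving at least 50% inhibition in the cell-based MKP-3 phosphatase rescue imaging test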;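 as to inhibition: phospho-Erk level distribution per well compared with pooled transfected vehicle control wells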). The settings on record: HeLa MKP-3 transfected, phospho-Erk imaging KS statistic, at 10 µM, cells stimulated with TPA for 15 min.
Assay [4] deals with Dual specificity protein phosphatase 6 (Homo sapiens) (UniProt Q16828). The assay is described as above. The settings on record: HeLa MKP-3 transfected, phospho-Erk imaging KS statistic; at 10 µM; stronger effect = higher value; cells stimulated with TPA for 15 min.
Dual specificity protein phosphatase 6 (Homo sapiens), sequence (Q16828 whole entry, looked up): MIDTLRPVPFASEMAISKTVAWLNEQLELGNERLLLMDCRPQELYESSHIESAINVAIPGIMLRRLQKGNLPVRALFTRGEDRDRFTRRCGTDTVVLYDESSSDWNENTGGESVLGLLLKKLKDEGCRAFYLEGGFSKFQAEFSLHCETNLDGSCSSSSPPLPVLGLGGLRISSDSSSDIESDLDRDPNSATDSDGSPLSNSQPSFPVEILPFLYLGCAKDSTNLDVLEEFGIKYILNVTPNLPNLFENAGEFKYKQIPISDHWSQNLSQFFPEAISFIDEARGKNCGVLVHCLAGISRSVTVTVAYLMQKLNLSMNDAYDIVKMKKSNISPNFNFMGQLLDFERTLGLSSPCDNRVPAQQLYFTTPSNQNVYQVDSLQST
For assay [5], the target named is Voltage-gated potassium channel subunit beta-2 (Rattus norvegicus) (UniProt P62483). Briefly: inhibitors of rat Kvbeta2 reductase activity – biochemical, NADPH fluorescence, primary screen (AID 622;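 active = fluorescence slope higher than the sample average by over 3 SD, cut at about -0.22 in these data, passing the limit was not always enough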;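 also: slope of raw intensity against log time taken from 70 to 1610 s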). The following applies: recombinant KvBeta, 4-cyanobenzaldehyde reduction, at 10 µM, stronger effect = higher value.
Voltage-gated potassium channel subunit beta-2 (Rattus norvegicus), sequence (P62483 whole entry, looked up): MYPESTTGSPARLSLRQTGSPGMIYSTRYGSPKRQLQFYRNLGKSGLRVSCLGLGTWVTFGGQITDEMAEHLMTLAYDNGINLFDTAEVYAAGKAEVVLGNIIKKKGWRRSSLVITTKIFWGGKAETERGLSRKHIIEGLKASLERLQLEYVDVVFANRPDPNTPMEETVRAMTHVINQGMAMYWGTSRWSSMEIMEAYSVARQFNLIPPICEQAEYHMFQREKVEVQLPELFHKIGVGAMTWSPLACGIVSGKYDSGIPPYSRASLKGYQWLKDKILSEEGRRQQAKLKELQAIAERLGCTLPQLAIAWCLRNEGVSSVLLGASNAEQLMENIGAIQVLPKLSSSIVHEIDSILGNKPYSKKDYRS
For assay [6] the target is unchanged. The assay is described as follows: enhancers of rat Kvbeta2 NADPH turnover – biochemical, NADPH fluorescence, primary screen (AID 623;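 active = NADPH fluorescence slope more negative than the mean of all samples by about 3 SD, 99.7% confidence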;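 also: fluorescence intensity change per second fitted from 20 to 320 s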). The settings on record: Recombinant KvBeta, NADPH fluorescence decrease slope, 10 min; at 10 µM; stronger effect = lower value.
For assay [7], the target named is Alpha-2C adrenergic receptor (Homo sapiens) (UniProt P18825). The assay is described as follows: compounds altering alpha2C-coupled GIRK flux – cell-based, HEK293 alpha2C/GIRK1/2, thallium flux, primary screen (AID 624;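 active = fluorescence slope after compound addition differing from the mean of all screened samples at 99.7% confidence, in either direction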;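 also: slope of fluorescence ratio to pre-addition baseline per second over 15 to 24 s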). The settings on record: thallium flux BTC fluorescence, at 10 µM, actives lie on both sides.
Alpha-2C adrenergic receptor (Homo sapiens), sequence (P18825 whole entry, looked up): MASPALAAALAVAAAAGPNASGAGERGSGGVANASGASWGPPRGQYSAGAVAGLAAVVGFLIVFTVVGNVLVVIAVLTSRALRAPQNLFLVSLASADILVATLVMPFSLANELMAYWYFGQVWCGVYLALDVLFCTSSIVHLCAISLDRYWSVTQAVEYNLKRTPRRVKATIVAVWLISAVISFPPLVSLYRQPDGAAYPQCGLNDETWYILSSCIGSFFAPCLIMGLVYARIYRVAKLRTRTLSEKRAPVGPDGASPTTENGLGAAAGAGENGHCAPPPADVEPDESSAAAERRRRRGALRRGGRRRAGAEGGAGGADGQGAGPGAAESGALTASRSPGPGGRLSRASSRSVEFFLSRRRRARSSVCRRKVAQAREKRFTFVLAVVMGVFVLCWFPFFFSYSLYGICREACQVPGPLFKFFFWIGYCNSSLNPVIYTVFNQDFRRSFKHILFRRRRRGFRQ
The nature of assay [8]: inhibitors of larval lipid processing in zebrafish, primary screen, whole organism, PED6 fluorescence, gall bladder and intestine (AID 686;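 active = a full or partial loss of lipid-probe fluorescence in the fish gall bladder, intestine or both, judged by eye; inactive = no fluorescence loss, or compound toxic to the fish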;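 also: larvae 5 to 7 days old with five fish per well; signal comes from phospholipase A2 cleavage of quenched PED6 carried via bile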). The settings on record: Zebrafish larvae PED6 lipid processing, fluorescence scoring; screened at 20 µM (by protocol). The method, boiled down:
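Incubation: overnight exposure of larvae to compound plus PED6 / Test system: live zebrafish larvae aged 5-7 days, whole organism / Amount: 5 larvae per well / Read-out basis: visual per-well fluorescence inhibition score / Signal: visual fluorescence microscopy scoring of gall bladder, gut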

A short description of assay [9]: loss of swimming-algae plug formation – whole organism, Chlamydomonas reinhardtii, WT vs cilia-less mutant, absorbance, 96-well, primary screen (AID 463189;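 active = inhibition at or above 50% relative to wild type and mutant plate controls; inactive = inhibition below 50%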;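 also: 0% = wild type cc124 cells in DMSO and 100% = ciliumless bld1 mutant cells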). The following applies: Chlamydomonas reinhardtii gravitaxis, OD600 absorbance, 2 days; at 10 µM; stronger effect = higher value.
Setting [10] is: measured here: cell density z-score.
Setting [11] is: measured here: nuclear c-Myc green intensity z-score.
[12] abbreviates: measured here: nuclear pErk red intensity z-score, stronger effect = higher value.

As to `CCn1c(-c2ccco2)n[nH]c1=S`, the cell count in assay [1] turned out to be 428. Also, the inhibition was -12.3% (inactive) in [1], -47.8% (inactive) in assay [2], 22.3% (inactive) in [4] and 19.9% (inactive) in assay [9]. The molecule further had a nuclei count in assay [2] of 92.3%. Also, the z-score is 0.73 in assay [3] (setting [10]), 0.522 in assay [3] (setting [11]) and -1.57 in assay [3] (setting [12]). For the same molecule, the fluorescence slope in assay [5] is -0.542 (inactive). In assay [6], the NADPH fluorescence slope is -2.6e-05 (inactive). In assay [7], the slope was 0.00489 (inactive). For the same molecule, the molecule was classed as inactive in assay [8].

Turning to `O=C(NCc1ccccc1)c1ccc(=O)[nH]n1`, the cell count in [1] turned out to be 328. Also, the inhibition in assay [1] is -0.3% (inactive); in assay [2], -132% (inactive); in assay [4], 11.3% (inactive); in [9], -6.14% (inactive). Also, the nuclei count in assay [2] amounted to 98.8%. In addition, the z-score in assay [3] (setting [10]) is -0.814; in assay [3] (setting [11]), 0.951; in assay [3] (setting [12]), -1.98. For the same molecule, the fluorescence slope in [5] is -0.456 (inactive). The NADPH fluorescence slope in [6] is -0.00047 (inactive). The slope in assay [7] was 0.00499 (inactive). In assay [8], the outcome is “inactive; toxic”.

As to `O=S1CCCSC1c1cccnc1` (centres undefined), the cell count in assay [1] turned out to be 524. Also, the inhibition in assay [1] was -10.3% (inactive); in [2] it was -190% (inactive); in assay [4] it was 13.9% (inactive); in assay [9] it was 2.49% (inactive). In [2], this molecule yielded a nuclei count of 144%. For the same molecule, the z-score in assay [3] (setting [10]) was 1.86; in assay [3] (setting [11]), -0.668; in [3] (setting [12]) it was -1.2. Besides, in [5], the fluorescence slope is -0.507 (inactive). Moreover, the NADPH fluorescence slope in assay [6] was -1.9e-05 (inactive). In assay [7], the slope is 0.00681 (inactive). Besides, the molecule was classed as inactive in [8].

As to `COc1ccc(OC)c(C2/C(=C(/O)c3ccc(C)cc3)C(=O)C(=O)N2Cc2ccco2)c1` (centres undefined), the cell count in [1] was 561. For the same molecule, the inhibition in assay [1] was -1.8% (inactive); in [2] it was -18.5% (inactive); in assay [4] it was -7.86% (inactive); in assay [9], -7.49% (inactive). This molecule also gave a nuclei count in [2] of 143%. In addition, the z-score in [3] (setting [10]) is 1.28; in assay [3] (setting [11]), 0.438; in assay [3] (setting [12]), 0.373. For the same molecule, the fluorescence slope in [5] was -0.568 (inactive). In addition, the NADPH fluorescence slope in [6] was -1.3e-05 (inactive). The slope in assay [7] is 0.00557 (inactive). For the same molecule, in assay [8], the molecule was called inactive.

Consider `COc1ccc(CN2CCC(=O)NC2=O)cc1`, for which the cell count in assay [1] was found to be 670. Moreover, the inhibition in assay [1] is -14.7% (inactive); in [2] it was -450% (inactive); in [4], 9.39% (inactive); in assay [9], 2.33% (inactive). The molecule also displayed a nuclei count in assay [2] of 162%. The values for the z-score in assay [3] (setting [10]), in assay [3] (setting [11]) and in [3] (setting [12]) were 0.756, -1.36 and 0.0301, respectively. For the same molecule, in [5], the fluorescence slope was -0.502 (inactive). In assay [6], the NADPH fluorescence slope was -3.7e-05 (inactive). Further, in assay [7], the slope was 0.00539 (inactive). Also, the outcome in assay [8] was inactive.

`CCN(CC)CCCn1c(C)cc2c(c1=O)C(c1ccc(OC)c(OC)c1OC)C(C#N)=C(N)O2` (centres undefined): the cell count in assay [1] stood at 439. The inhibition in assay [1] is 13.1% (inactive); in [2] it was -23% (inactive); in assay [4] it was 2.46% (inactive); in [9], -3.45% (inactive). For the same molecule, the nuclei count in assay [2] is 134%. The z-score in [3] (setting [10]) is -1.55; in assay [3] (setting [11]), -0.016; in assay [3] (setting [12]), 0.949. Moreover, the fluorescence slope in [5] was -0.389 (inactive). Besides, the NADPH fluorescence slope in [6] was -3.6e-05 (inactive). The slope in assay [7] is 0.0068 (inactive). Besides, the molecule was classed as inactive in assay [8].

For the molecule `O=C(CNC1C(=O)Nc2ccccc21)Sc1ccccc1` (centres undefined), in assay [1], the cell count turned out to be 636. In addition, the inhibition in [1] was -12.1% (inactive); in assay [2], -63.1% (inactive); in assay [4], 14.4% (inactive); in assay [9], -11.8% (inactive). The same molecule gave a nuclei count in assay [2] of 118%. Further, the z-score in assay [3] (setting [10]) was 1.09; in assay [3] (setting [11]), -0.106; in assay [3] (setting [12]), -0.738. Also, the fluorescence slope in assay [5] is -0.383 (inactive). Besides, in assay [6], the NADPH fluorescence slope is -1.8e-06 (inactive). In addition, in assay [7], the slope was 0.00502 (inactive). In assay [8], the result was inactive.

Take `CCOc1ccc(Cc2nc(N)nc(N)n2)cc1`: the cell count in assay [1] turned out to be 344. Besides, the inhibition in assay [1] is -18.3% (inactive); in assay [2], -269% (inactive); in assay [4], -8.76% (inactive); in assay [9] it was 6.25% (inactive). Moreover, in assay [2], the nuclei count was 155%. Further, the z-score is -1.09 in assay [3] (setting [10]), -0.542 in [3] (setting [11]) and -0.613 in [3] (setting [12]). The fluorescence slope in assay [5] is -0.447 (inactive). In assay [6], the NADPH fluorescence slope is -0.000176 (inactive). The slope in assay [7] is 0.00481 (inactive). Besides, in assay [8], the molecule was called inactive.

Regarding `CCc1nc(SCc2cccnc2)c(C#N)cc1C`, in assay [1], the cell count came to 594. Also, the inhibition is -3.5% (inactive) in [1], -81.5% (inactive) in assay [2], 2.46% (inactive) in assay [4] and 50.3% (active) in assay [9]. This molecule also yielded a nuclei count in [2] of 176%. The z-score in assay [3] (setting [10]) was 0.241; in [3] (setting [11]) it was -0.223; in [3] (setting [12]), -1.08. The fluorescence slope in [5] was -0.341 (inactive). The NADPH fluorescence slope in [6] was 8.2e-06 (inactive). In addition, the slope in assay [7] is 0.00538 (inactive). Also, the molecule was called inactive in assay [8].

Regarding `Cc1ccc(C2C(C(=O)c3cc4ccccc4o3)=C(O)C(=O)N2CCN(C)C)o1` (centres undefined), in [1], the cell count was 352. For the same molecule, the inhibition in assay [1] was -3% (inactive); in assay [2], 23.2% (inactive); in assay [4] it was -6.48% (inactive); in [9] it was -11.1% (inactive). The nuclei count in assay [2] was determined as 101%. The z-score in assay [3] (setting [10]) is -1.49; in assay [3] (setting [11]), 2.05; in assay [3] (setting [12]), -0.073. Also, the fluorescence slope in assay [5] was -0.443 (inactive). For the same molecule, in assay [6], the NADPH fluorescence slope is -2.4e-05 (inactive). In addition, the slope in assay [7] was 0.00982 (inactive). The molecule was classed as inactive in [8].

For `COc1cccc(OCCN2CCN(c3ncnc4c3cnn4-c3ccccc3)CC2)c1`, the cell count in assay [1] turned out to be 555. Further, the inhibition in [1] was -23.4% (inactive); in assay [2] it was -98.5% (inactive); in [4], -11.5% (inactive); in [9] it was 48.3% (inactive). Also, the nuclei count in assay [2] amounted to 166%. In addition, the z-score in [3] (setting [10]) is 0.225; in [3] (setting [11]), -1.36; in assay [3] (setting [12]) it was 0.0914. In assay [5], the fluorescence slope was -0.519 (inactive). Further, in [6], the NADPH fluorescence slope was -3.9e-05 (inactive). In addition, the slope in [7] was 0.00443 (inactive). Besides, the molecule was called inactive in assay [8].

As for `CC(=O)C1=C(O)C(=O)N(c2cccc(C(=O)O)c2)C1c1ccc(F)cc1` (centres undefined), the cell count in assay [1] was 580. Also, the inhibition was -13% (inactive) in assay [1], -65.7% (inactive) in assay [2], -6.06% (inactive) in assay [4] and -5.48% (inactive) in [9]. This molecule also came in with a nuclei count in [2] of 160%. For the same molecule, the z-score was -0.487 in assay [3] (setting [10]), -0.742 in [3] (setting [11]) and 1.35 in [3] (setting [12]). In assay [5], the fluorescence slope is -0.509 (inactive). In assay [6], the NADPH fluorescence slope is -3.9e-05 (inactive). For the same molecule, in assay [7], the slope is 0.00665 (inactive). For the same molecule, in [8], the call was inactive.

Turning to `CCCCOc1nc2ccccc2nc1C(C#N)C(=O)NC1CCCCC1` (centres undefined), in assay [1], the cell count was determined as 320. Also, the inhibition in [1] was -10.2% (inactive); in assay [2], -124% (inactive); in assay [4], -15.8% (inactive); in assay [9], 1.58% (inactive). Further, in assay [2], the nuclei count was 151%. In addition, the z-score was -1.21 in [3] (setting [10]), 0.194 in assay [3] (setting [11]) and 1.47 in assay [3] (setting [12]). In addition, the fluorescence slope in assay [5] was -0.41 (inactive). In addition, the NADPH fluorescence slope in assay [6] is -0.00013 (inactive). The slope in assay [7] was 0.00654 (inactive). Besides, the result in assay [8] was inactive.

For orientation: inhibition means the drop in the measured response relative to a control, in per cent.

The values above are taken from PubChem BioAssay.
